{"data": "Measured values of several laboratories", "target": "Wee1-like protein kinase (WEE1, Homo sapiens, UniProt P30291)", "note": "Lines come from different studies, so protocols differ."}
{"SMILES": "COc1cnc(Nc2cccc(S(N)(=O)=O)c2)nc1N1CCN(c2ccccc2)C(=O)C1", "assay": "binding, competition with immobilised ligand", "conditions": "1 µM", "remaining binding [%]": 98}
{"SMILES": "O=C(NCc1ncc(C(F)(F)F)cc1Cl)c1ccc2c(c1)C1(CCS(=O)(=O)CC1)[C@@H](C1CC1)N2S(=O)(=O)c1ccc(F)cc1", "assay": "cell-free assay, competition with immobilised ligand", "conditions": "1 µM", "remaining binding [%]": 100}
{"SMILES": "c1cncc(-c2cccc(Nc3nccc(NC4CCCCC4)n3)c2)c1", "assay": "binding, competition with immobilised ligand", "conditions": "10 µM", "remaining binding [%]": 90}
{"SMILES": "CCN1CCN(Cc2ccc(C(=O)Nc3ccc(C)c(Oc4ccc5c(c4)CC(=O)N5)c3)cc2C(F)(F)F)CC1", "assay": "binding, competition with immobilised ligand", "conditions": "1 µM", "remaining binding [%]": 100}
{"SMILES": "C[C@@H]1CCN(c2nccc(-c3cnn4ncccc34)n2)C1", "assay": "binding", "conditions": "1 µM", "remaining binding [%]": 100}
{"SMILES": "CNC(=O)[C@@H]1CC[C@@H](n2c(-c3ccc4cnccc4c3)nc3ccc(C(=O)NCc4cccc(C(N)=O)c4)cc32)C1", "assay": "binding, competition with immobilised ligand", "conditions": "1 µM", "remaining binding [%]": 98}
{"SMILES": "Cc1nccc(COC(=O)N2C[C@@H]3[C@@H](CNC(=O)c4ccc5[nH]nnc5c4)[C@@H]3C2)n1", "assay": "cell-free assay, competition with immobilised ligand", "conditions": "1 µM", "remaining binding [%]": 100}
{"SMILES": "O=C(Nc1c[nH]nc1C(=O)NC1CCNCC1)c1cc(F)cc(F)c1", "assay": "binding, competition with immobilised ligand", "conditions": "1 µM", "remaining binding [%]": 100}
{"SMILES": "O=C(NCCCN1CCOCC1)c1ccc(Nc2nccc(-c3cc4ccccc4s3)n2)cc1", "assay": "binding, competition with immobilised ligand", "conditions": "1 µM", "remaining binding [%]": 67}
{"SMILES": "FC(F)(F)Oc1cccc(-c2cnc3ccc(-c4ccncc4)nn23)c1", "assay": "binding, competition with immobilised ligand", "conditions": "5 µM", "remaining binding [%]": 90}
{"SMILES": "O=C(NCCCN1CCOCC1)c1ccc(Nc2ncc(Cl)c(-c3ccc(Cl)s3)n2)cc1", "assay": "binding, competition with immobilised ligand", "conditions": "1 µM", "remaining binding [%]": 15}
{"SMILES": "CC1CCCN1c1nccc(-c2cnn3ncccc23)n1 (stereo not shown)", "assay": "binding", "conditions": "1 µM", "remaining binding [%]": 100}
{"SMILES": "Cc1c[nH]c2nccc(Oc3c(F)cc(Nc4cc(Cl)nc(N)n4)cc3F)c12", "assay": "cell-free assay, competition with immobilised ligand", "conditions": "0.1 µM", "remaining binding [%]": 100}
{"SMILES": "N[C@H]1CCN(c2nccc(-c3cnn4ncccc34)n2)C1", "assay": "binding", "conditions": "1 µM", "remaining binding [%]": 68}
{"SMILES": "CN(c1ccnc(CNc2nc(Nc3ccc4c(c3)CC(=O)N4)ncc2C(F)(F)F)n1)S(C)(=O)=O", "assay": "cell-free assay, competition with immobilised ligand", "conditions": "1 µM", "remaining binding [%]": 13}
{"SMILES": "CN(C)c1nccc(-c2cnn3ncccc23)n1", "assay": "binding", "conditions": "1 µM", "remaining binding [%]": 80}
{"SMILES": "CC(C)CC(=O)N1CCc2nc(-c3ccc(Br)cc3)nc(N(C)Cc3ccccc3)c2C1", "assay": "cell-free assay, competition with immobilised ligand", "conditions": "0.1 µM", "remaining binding [%]": 100}
{"SMILES": "CN(CCCC(F)(F)F)c1nccc(-c2cnn3ncccc23)n1", "assay": "binding", "conditions": "1 µM", "remaining binding [%]": 100}
{"SMILES": "CO[C@@H](C)c1c(Nc2ccc([C@@H](N(C)C(=O)C3CCS(=O)(=O)CC3)C(F)(F)F)cc2)cnc2cc(Cl)nn12", "assay": "cell-free assay, competition with immobilised ligand", "conditions": "1 µM", "remaining binding [%]": 92}
{"SMILES": "F[C@@H]1CCN(c2nccc(-c3cnn4ncccc34)n2)C1", "assay": "binding", "conditions": "1 µM", "remaining binding [%]": 100}
{"SMILES": "O=C1CCc2cc(Nc3cc(OC4CCOCC4)c([N+](=O)[O-])cc3Cl)ccc2N1", "assay": "cell-free assay, competition with immobilised ligand", "conditions": "1 µM", "remaining binding [%]": 99}
{"SMILES": "O=C(c1ccc(Nc2ncc(Cl)c(-c3ccc(Cl)s3)n2)cc1)N1CCC(N2CCCC2)CC1", "assay": "binding, competition with immobilised ligand", "conditions": "1 µM", "remaining binding [%]": 11}
